pKd: −log10 of the molar value. Active and inactive are the calls of the source. The rule behind the calls is not given here.
Tests used:
[1] = Binding affinity to 32 base containing human telomeric repeat G-rich ssDNA by fluorescence quenching assay
In short: (§1)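 Ligand held at fixed 34–168 nM in 10 mM Tris–HCl (pH 8.0) with 100 mM KCl and 1 mM EDTA, then titrated with G-rich strand, C-rich complement, or duplex made by mixing both. Each addition mixed 2 min at 25 °C. Excitation 450 nm; quenching at 545 nm read. Kd fitted by nonlinear least squares to non-interacting-site mass-action model; triplicate titrations, mean ± SD.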

[2] = Binding affinity to double stranded human telomeric repeat by fluorescence quenching assay; in short: as §1
Homo sapiens [3] = species on record: Homo sapiens; experiment: Induction of dimer formation in human nuclease hypersensitive region of c-MYC gene NHE-27 G-rich ssDNA
Homo sapiens [4] = species on record: Homo sapiens; experiment: Induction of tetramer formation in human nuclease hypersensitive region of c-MYC gene NHE-27 G-rich ssDNA
Homo sapiens [5] = species on record: Homo sapiens; experiment: Induction of dimer formation in human telomeric repeat 2HTR G-rich ssDNA
[6] = Binding affinity to 32 base containing complementary human telomeric repeat C-rich ssDNA by fluorescence quenching assay; in short: as §1
Homo sapiens [7] = species on record: Homo sapiens; experiment: Induction of tetramer formation in human telomeric repeat 2HTR G-rich ssDNA
[8] = Binding affinity to human nuclease hypersensitive region of c-MYC gene NHE-27 by fluorescence quenching assay; in short: as §1
[9] = Binding affinity to human double stranded nuclease hypersensitive region of c-MYC gene NHE-27 by fluorescence quenching assay; in short: as §1
[10] = Binding affinity to complementary nuclease hypersensitive region of c-MYC gene NHE-27 by fluorescence quenching assay; set-up: species or system Homo sapiens; in short: as §1

| pKd [10] | Structure (SMILES) | pKd [1] | pKd [2] | Activity (Homo sapiens [3]) | Activity (Homo sapiens [4]) | Activity (Homo sapiens [5]) | pKd [6] | Activity (Homo sapiens [7]) | pKd [8] | pKd [9] |
| --- | --- | --- | --- | --- | --- | --- | --- | --- | --- | --- |
| – | O=C1c2ccc3c4ccc5c6c(ccc(c7ccc(c2c37)C(=O)N1CCN1CCCCC1)c64)C(=O)N(CCN1CCCCC1)C5=O | 8.47 | 7.52 | Active | Active | Active | 8.00 | Active | 8.26 | 8.18 |
| < 4.70 | COCCOCCOCC(COCCOCCOC)N1C(=O)c2ccc3c4ccc5c6c(ccc(c7ccc(c2c37)C1=O)c64)C(=O)N(C(COCCOCCOC)COCCOCCOC)C5=O | < 4.70 | < 4.70 | inactive | inactive | inactive | < 4.70 | inactive | 6.01 | 4.83 |

From ChEMBL document CHEMBL1144537, “Synthesis of a non-cationic, water-soluble perylenetetracarboxylic diimide and its interactions with G-quadruplex-forming DNA” (Bioorg Med Chem, 2007)
